Experiments:
[1] = Lipophilicity was determined by reversed-phase HPLC; details: extrapolated to 100% water
[2] = Half-life at pH 7.4 in rat 10% brain homogenate; assay type: ADME
Procedure, shortened: (§1)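 Fresh rat whole blood, or rat brain homogenized to 10% (w/v) in pH 7.4 phosphate buffer (1/20 M), spiked from DMSO stock to 40 μM final and held at 37 °C. Timed samples were extracted three times with 8% DMSO in acetonitrile, centrifuged, filtered and analyzed by HPLC. Pseudo-first-order rate constants came from log peak height versus time. Values are means of two determinations.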

[3] = Half-life at pH 7.4 in rat blood; assay type: ADME, organism-based
Procedure, shortened: as §1

[4] = Half-life in phosphate buffer (0.05 M, mu = 0.15) at 30 degree Celsius with pH 6.15; assay type: ADME
Procedure, shortened: (§2)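 DMSO stock added to 10 mL phosphate buffer (0.05 M, μ = 0.15) at the stated pH. Timed samples were analyzed by HPLC, with UV detection at 360 nm for dihydro CDS forms and 260 nm for quaternary salts. Pseudo-first-order disappearance rate constants came from linear regression of log peak height versus time, and half-lives were derived from them.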

[5] = Half-life in phosphate buffer (0.05 M, mu = 0.15) at 30 degree Celsius with pH 6.93; assay type: ADME
Procedure, shortened: as §2

[6] = Half-life in phosphate buffer (0.05 M, mu = 0.15) at 30 degree Celsius with pH 7.45; assay type: ADME
Procedure, shortened: as §2

[7] = Half-life in phosphate buffer (0.05 M, mu = 0.15) at 30 degree Celsius with pH 7.79; assay type: ADME
Procedure, shortened: as §2

[8] = Second-order oxidation rate constant determined using ferricyanide; assay type: ADME
Procedure, shortened: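 Chemical oxidation with ferricyanide was run under pseudo-first-order conditions, with Fe(CN)6^3- in large excess over the CDS and pH held constant. Pseudo-first-order rates were measured at several ferricyanide concentrations, and the second-order constant (M^-1 s^-1) was derived from them.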

[9] = Half-life in phosphate buffer (0.05 M, mu = 0.15) at 30 degree Celsius with pH 8.14; assay type: ADME
Procedure, shortened: as §2

[10] = Half-life in phosphate buffer (0.05 M, mu = 0.15) at 30 degree Celsius with pH 6.07; assay type: ADME
Procedure, shortened: as §2

[11] = Half-life in phosphate buffer (0.05 M, mu = 0.15) at 30 degree Centigrade with pH 6.88; assay type: ADME
Procedure, shortened: as §2

[12] = Half-life in phosphate buffer (0.05 M, mu = 0.15) at 30 degree Celsius with pH 7.43; assay type: ADME
Procedure, shortened: as §2

[13] = Half-life in phosphate buffer (0.05 M, mu = 0.15) at 30 degree Celsius with pH 7.73; assay type: ADME
Procedure, shortened: as §2

[14] = Half-life in phosphate buffer (0.05 M, mu = 0.15) at 30 degree Celsius with pH 8.05; assay type: ADME
Procedure, shortened: as §2

Homo sapiens = species: Homo sapiens; assay: Half-life at pH 7.4 in human blood; Compound insoluble; assay type: ADME, organism-based
Procedure, shortened: (§3)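 Freshly collected rabbit or human whole blood, spiked from DMSO stock to 40 μM final and kept at 37 °C. Timed samples were extracted three times with 8% DMSO in acetonitrile, centrifuged, filtered and analyzed by HPLC. Pseudo-first-order rate constants came from linear regression of log peak height versus time.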

Oryctolagus cuniculus [15] = species: Oryctolagus cuniculus; assay: Half-life at pH 7.4 in rabbit blood; Compound insoluble; assay type: ADME, organism-based
Procedure, shortened: as §3

[16] = Half-life at pH 7.4 in human blood; assay type: ADME, organism-based
Procedure, shortened: as §3

[17] = Half-life at pH 7.4 in rabbit blood; assay type: ADME, organism-based, Oryctolagus cuniculus
Procedure, shortened: as §3

[18] = Half-life in phosphate buffer (0.05 M, mu = 0.15) at 30 degree Celsius and pH 6.15; assay type: ADME
Procedure, shortened: as §2

[19] = Half-life in phosphate buffer (0.05 M, mu = 0.15) at 30 degree Celsius and pH 6.93; assay type: ADME
Procedure, shortened: as §2

[20] = Half-life in phosphate buffer (0.05 M, mu = 0.15) at 30 degree Celsius and pH 7.45; assay type: ADME
Procedure, shortened: as §2

Oryctolagus cuniculus [21] = species: Oryctolagus cuniculus; assay: Concentration of compound after 10 min in rabbit brain; assay type: functional, organism-based
Procedure, shortened: (§4)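 Oxacillin at 20 mg/kg, or an equimolar dose of its CDS, given i.v. to male Sprague-Dawley rats (tail vein) or male New Zealand albino rabbits (ear vein). Vehicle was water/ethanol/propylene glycol at 20 mg/mL. Samples were rat trunk blood after decapitation or rabbit ear-vein blood, with brain removed and frozen. Oxacillin was assayed by B. subtilis ATCC 6633 paper-disk diffusion and by HPLC. Values are means of two determinations.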

Oryctolagus cuniculus [22] = species: Oryctolagus cuniculus; assay: (§5) Concentration of compound after 5 minutes in rabbit blood; assay type: functional, organism-based
Procedure, shortened: as §4

Oryctolagus cuniculus [23] = species: Oryctolagus cuniculus; assay: Concentration of compound after 5 minutes in rabbit brain; assay type: functional, organism-based
Procedure, shortened: as §4

Oryctolagus cuniculus [24] = species: Oryctolagus cuniculus; assay: Concentration of compound after 10 min in rabbit blood; assay type: functional, organism-based
Procedure, shortened: as §4

Rattus norvegicus [25] = species: Rattus norvegicus; assay: Concentration of compound after 3 minutes in rat blood; assay type: functional, organism-based
Rattus norvegicus [26] = species: Rattus norvegicus; assay: Concentration of compound after 3 minutes in rat brain; assay type: functional, organism-based
Procedure, shortened: as §4

[27] = as §5; assay type: ADME, organism-based, Oryctolagus cuniculus
[28] = Concentration of compound after 10 minutes in rabbit blood; assay type: ADME, organism-based, Oryctolagus cuniculus

half-life [10] [min] | half-life [11] [min] | half-life [12] [min] | half-life [13] [min] | SMILES | Log k [1] | half-life [2] [min] | half-life [3] [min] | half-life [7] [min] | ko [8] [M⁻¹ s⁻¹] | half-life [9] [min] | also measured
– | – | – | – | Cc1onc(-c2c(Cl)cccc2Cl)c1C(=O)NC1C(=O)N2C1SC(C)(C)[C@@H]2C(=O)[O-].[Na+] (some centres not stated) | 2.435 | – | – | – | – | – | –
– | – | – | – | Cc1onc(-c2c(Cl)cccc2Cl)c1C(=O)NC1C(=O)N2C1SC(C)(C)[C@@H]2C(=O)OCOC(=O)C1=CN(C)C=CC1 (some centres not stated) | 3.41 | 12.6 | 4.1 | 932 | 0.23 | 598 | half-life [4]: 464 min; half-life [5]: 1010 min; half-life [6]: 1030 min
56 | 11.3 | 3.5 | 2.1 | Cc1onc(-c2ccccc2Cl)c1C(=O)NC1C(=O)N2C1SC(C)(C)[C@@H]2C(=O)OCOC(=O)c1ccc[n+](C)c1.[I-] (some centres not stated) | – | 1.1 | 0.6 | – | – | – | half-life [14]: 1 min
58.6 | 12 | 3.6 | 2 | COc1cccc(OC)c1C(=O)NC1C(=O)N2C1SC(C)(C)[C@@H]2C(=O)OCOC(=O)c1ccc[n+](C)c1.[I-] (some centres not stated) | – | 1.1 | 1 | – | – | – | T1/2 (Homo sapiens): Insoluble; T1/2 (Oryctolagus cuniculus [15]): Insoluble; half-life [14]: 1 min
– | – | – | – | COc1cccc(OC)c1C(=O)NC1C(=O)N2C1SC(C)(C)[C@@H]2C(=O)OCOC(=O)C1=CN(C)C=CC1 (some centres not stated) | 2.28 | 8 | 0.2 | 103 | 0.701 | 55.7 | half-life [16]: 116 min; half-life [17]: 10.7 min; half-life [18]: 130 min; half-life [19]: 238 min; half-life [20]: 134 min
– | – | – | – | Cc1onc(-c2ccccc2)c1C(=O)NC1C(=O)N2C1SC(C)(C)[C@@H]2C(=O)OCOC(=O)C1=CN(C)C=CC1 (some centres not stated) | 2.82 | 5.4 | 1.1 | 172 | 0.48 | 100 | half-life [16]: 7.5 min; half-life [17]: 23.7 min; half-life [4]: 249 min; half-life [5]: 277 min; half-life [6]: 196 min; Concentration (Oryctolagus cuniculus [21]): 0.3 µg/mL; Concentration (Oryctolagus cuniculus [22]): 4.6 µg/mL; Concentration (Oryctolagus cuniculus [23]): 0.3 µg/mL; Concentration (Oryctolagus cuniculus [24]): 2.2 µg/mL; Concentration (Rattus norvegicus [25]): 26.2 µg/mL; Concentration (Rattus norvegicus [26]): 2.1 µg/mL
44.4 | 14.7 | 3.9 | 2.9 | Cc1onc(-c2c(Cl)cccc2Cl)c1C(=O)NC1C(=O)N2C1SC(C)(C)[C@@H]2C(=O)OCOC(=O)c1ccc[n+](C)c1.[I-] (some centres not stated) | – | 1 | 0.7 | – | – | – | –
– | – | – | – | Cc1onc(-c2ccccc2Cl)c1C(=O)NC1C(=O)N2C1SC(C)(C)[C@@H]2C(=O)[O-].[Na+] (some centres not stated) | 2.097 | – | – | – | – | – | –
49 | 10.3 | 3.4 | 1.9 | Cc1onc(-c2ccccc2)c1C(=O)NC1C(=O)N2C1SC(C)(C)[C@@H]2C(=O)OCOC(=O)c1ccc[n+](C)c1.[I-] (some centres not stated) | – | 1.2 | 0.7 | – | – | – | half-life [14]: 1.1 min
– | – | – | – | Cc1onc(-c2ccccc2)c1C(=O)N[C@@H]1C(=O)N2[C@@H]1SC(C)(C)[C@@H]2C(=O)[O-].[Na+] | 1.868 | – | – | – | – | – | concentration at 5 min [27]: 15300 ng/mL; concentration at 10 min [28]: 9100 ng/mL; Concentration (Rattus norvegicus [25]): 41.1 µg/mL
– | – | – | – | COc1cccc(OC)c1C(=O)N[C@@H]1C(=O)N2[C@@H]1SC(C)(C)[C@@H]2C(=O)[O-].[Na+] | 0.658 | – | – | – | – | – | –
– | – | – | – | Cc1onc(-c2ccccc2Cl)c1C(=O)NC1C(=O)N2C1SC(C)(C)[C@@H]2C(=O)OCOC(=O)C1=CN(C)C=CC1 (some centres not stated) | 3.06 | 10 | 3.8 | 305 | 0.36 | 165 | half-life [4]: 350 min; half-life [5]: 506 min; half-life [6]: 377 min

Source: ChEMBL document CHEMBL1124554, “Chemical delivery systems for some penicillinase-resistant semisynthetic penicillins” (J Med Chem, 1989)
